Where only a bound is given, the exact number is not on record here.

For one test, the system named is NCI-H460. The test is described as follows: Antiproliferative activity against human NCI-H460 cells after 48 hrs by MTT assay. The following applies: NCI-H460, 48 h. The class given is functional, cell-based. In outline:
(§1)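 MTT read-out of antiproliferative activity across cancer lines HepG-2, NCI-H460, MGC-803, A549 and MG-63 and normal liver line HL-7702. IC50 given as mean ± S.D. of three separate experiments, each run in triplicate.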

A further test deals with A549. The test is described as follows: Antiproliferative activity against human A549 cells after 48 hrs by MTT assay. The class given is functional, cell-based. The following applies: A549, 48 h. An outline of the steps:
as §1

The subject of another test is HepG2. The experiment in a line: Antiproliferative activity against human HepG2 cells after 48 hrs by MTT assay. The following applies: HepG2, 48 h. The class given is functional, cell-based. In outline:
as §1

For the next test, the system named is SK-OV-3. The experiment in a line: Growth inhibition of cisplatin sensitive human SKOV3 cells after 48 hrs by MTT assay. The class given is functional, cell-based. The following applies: SK-OV-3, 48 h. An outline of the steps: (§2)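 MTT growth inhibition in the paired ovarian lines, cisplatin-sensitive SK-OV-3 and cisplatin-resistant SK-OV-3/CDDP. IC50 given as mean ± S.D. of three separate experiments, each in triplicate.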

A further test concerns MGC-803. The experiment in a line: Antiproliferative activity against human MGC803 cells after 48 hrs by MTT assay. The class given is functional, cell-based. The following applies: MGC-803, 48 h. In outline:
as §1

Another test relates to L02. The test is described as follows: Antiproliferative activity against human HL-7702 cells after 48 hrs by MTT assay. The following applies: L02, 48 h. The class given is functional, cell-based. An outline of the steps: as §1
The subject of another test is MG-63. The test is described as follows: Antiproliferative activity against human MG63 cells after 48 hrs by MTT assay. The class given is functional, cell-based. The following applies: MG-63, 48 h. In outline: as §1
A short description of test [1]: Selectivity ratio of IC50 for cisplatin-resistant human SKOV3/DDP cells to IC50 for cisplatin sensitive human SKOV3 cells. The class given is functional. An outline of the steps:
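IC50 determined in resistant SK-OV-3/CDDP cells divided by IC50 in parental SK-OV-3 cells. Each IC50 by MTT, three separate experiments each in triplicate.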

The nature of test [2]: Inhibition of TNF-alpha induced NF-kappaB activation in human A549 cells after 7 hrs by Bright-Glo luciferase reporter gene assay. The class given is cell-based. An outline of the steps: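 A549 cells transiently cotransfected with an NF-κB-Luc reporter and stimulated with TNF-α. Luciferase read-out of inhibition gives IC50, the mean of at least three independent experiments each with triplicates.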

The nature of test [3]: Growth inhibition of cisplatin-resistant human SKOV3/DDP cells after 48 hrs by MTT assay. The class given is functional. The following applies: SK-OV-3, 48 h. An outline of the steps: as §2
[4] abbreviates: Homo sapiens, A549, 7 h, read-out: IC50.

With `CC1(C)[C@@H](O)CC[C@]2(C)[C@H]3C(=O)C=C4[C@@H]5C[C@@](C)(C(=O)O)CC[C@]5(C)CC[C@@]4(C)[C@]3(C)CC[C@@H]12` [ENOXOLONE], the IC50 in the test with NCI-H460 was 37.6 µM; in the test with A549, 36.1 µM; in the test with HepG2, 44.5 µM; with SK-OV-3, 45.6 µM; in the test on MGC-803 it was over 50 µM; with L02, over 50 µM. The IC50 was over 50 µM in the test on MG-63, over 30 µM in [2] (setting [4]) and 49.4 µM in test [3]. The “Ratio IC50” value in test [1] was 1.08.
Regarding `CCOP(=O)(OCC)C(Nc1ccc(CC(=O)NCCCNC(=O)[C@@]2(C)CC[C@]3(C)CC[C@]4(C)C(=CC(=O)[C@@H]5[C@@]6(C)CC[C@H](OC(C)=O)C(C)(C)[C@@H]6CC[C@]54C)[C@@H]3C2)cc1)c1ccc(F)cc1` (stereo partly specified), the half-inhibitory concentration (IC50) is 14.9 µM with NCI-H460; 15 µM with A549; 15.3 µM in the test with HepG2; 10.1 µM with SK-OV-3; 16.3 µM in the test with MGC-803; over 50 µM in the test on L02. Further, the IC50 in the test with MG-63 turned out to be 13.7 µM; in test [2] (setting [4]), 3.01 µM; in [3], 13.4 µM. The “Ratio IC50” value in test [1] was found to be 1.32.
On to `CCOP(=O)(OCC)C(Nc1ccc(CC(=O)NCCCNC(=O)[C@@]2(C)CC[C@]3(C)CC[C@]4(C)C(=CC(=O)[C@@H]5[C@@]6(C)CC[C@H](OC(C)=O)C(C)(C)[C@@H]6CC[C@]54C)[C@@H]3C2)cc1)c1cccc(Br)c1` (stereo partly specified), for which the IC50 with NCI-H460, with A549, in the test on HepG2, with MGC-803, in the test on L02 and in the test on MG-63 was over 50 µM throughout. Besides, the IC50 in test [2] (setting [4]) was over 30 µM.
As for `CCOP(=O)(OCC)C(Nc1ccc(CC(=O)NCCCCNC(=O)[C@@]2(C)CC[C@]3(C)CC[C@]4(C)C(=CC(=O)[C@@H]5[C@@]6(C)CC[C@H](OC(C)=O)C(C)(C)[C@@H]6CC[C@]54C)[C@@H]3C2)cc1)c1ccc(Br)cc1` (stereo partly specified), the half-maximal inhibitory concentration (IC50) with NCI-H460 is 10.2 µM; with A549, 17.3 µM; in the test on HepG2 it was 19.8 µM; in the test on MGC-803, 17.4 µM; with L02 it was over 50 µM; with MG-63, 19.2 µM. Further, in test [2] (setting [4]), the IC50 worked out at 11.1 µM.
Consider `CCOP(=O)(OCC)C(Nc1ccc(CC(=O)NCCCNC(=O)[C@@]2(C)CC[C@]3(C)CC[C@]4(C)C(=CC(=O)[C@@H]5[C@@]6(C)CC[C@H](O)C(C)(C)[C@@H]6CC[C@]54C)[C@@H]3C2)cc1)c1ccc(F)cc1` (stereo partly specified), for which the IC50 is 17.3 µM in the test with NCI-H460; 17.9 µM in the test with A549; 29.1 µM in the test with HepG2; 20.5 µM in the test on MGC-803; over 50 µM with L02; 16.5 µM with MG-63. Besides, the IC50 in test [2] (setting [4]) amounted to 8.89 µM.
Take `CCOP(=O)(OCC)C(Nc1ccc(CC(=O)NCCCNC(=O)[C@@]2(C)CC[C@]3(C)CC[C@]4(C)C(=CC(=O)[C@@H]5[C@@]6(C)CC[C@H](OC(C)=O)C(C)(C)[C@@H]6CC[C@]54C)[C@@H]3C2)cc1)c1ccc(Br)cc1` (stereo partly specified): the IC50 in the test with NCI-H460 was 17.1 µM; with A549, 20.5 µM; in the test with HepG2, 23.6 µM; with MGC-803, 29.9 µM; in the test on L02 it was over 50 µM; with MG-63, 21.3 µM. The half-maximal inhibitory concentration (IC50) in test [2] (setting [4]) was determined as 28.4 µM.
For the compound `CCOP(=O)(OCC)C(Nc1ccc(CC(=O)NCCCCNC(=O)[C@@]2(C)CC[C@]3(C)CC[C@]4(C)C(=CC(=O)[C@@H]5[C@@]6(C)CC[C@H](O)C(C)(C)[C@@H]6CC[C@]54C)[C@@H]3C2)cc1)c1ccc(F)cc1` (stereo partly specified), the concentration for half-maximal inhibition (IC50) with NCI-H460 was 19.4 µM; in the test with A549 it was 19.8 µM; with HepG2 it was 20.2 µM; in the test with MGC-803, 18.3 µM; in the test on L02, over 50 µM; in the test with MG-63, 12.4 µM. For the same compound, the IC50 in [2] (setting [4]) stood at 6.09 µM.
With `CCOP(=O)(OCC)C(Nc1ccc(CC(=O)NCCCNC(=O)[C@@]2(C)CC[C@]3(C)CC[C@]4(C)C(=CC(=O)[C@@H]5[C@@]6(C)CC[C@H](O)C(C)(C)[C@@H]6CC[C@]54C)[C@@H]3C2)cc1)c1cccc(OC)c1` (stereo partly specified), the IC50 in the test on NCI-H460 was over 50 µM; in the test on A549, over 50 µM; in the test with HepG2, over 50 µM; with MGC-803, 45.2 µM; with L02 it was over 50 µM; in the test with MG-63, 46.6 µM. Besides, the concentration for half-maximal inhibition (IC50) entry in test [2] (a549) is reported as “Not Active”.
Consider `CCOP(=O)(OCC)C(Nc1ccc(CC(=O)NCCCNC(=O)[C@@]2(C)CC[C@]3(C)CC[C@]4(C)C(=CC(=O)[C@@H]5[C@@]6(C)CC[C@H](OC(C)=O)C(C)(C)[C@@H]6CC[C@]54C)[C@@H]3C2)cc1)c1ccc(OC)cc1` (stereo partly specified), for which the IC50 in the test on NCI-H460 is 18.8 µM; in the test with A549, 19.3 µM; in the test on HepG2, 19.3 µM; with MGC-803, 18.2 µM; with L02 it was over 50 µM; with MG-63, 19.1 µM. The IC50 in [2] (setting [4]) was 5.03 µM.
Consider `CCOP(=O)(OCC)C(Nc1ccc(CC(=O)NCCCNC(=O)[C@@]2(C)CC[C@]3(C)CC[C@]4(C)C(=CC(=O)[C@@H]5[C@@]6(C)CC[C@H](O)C(C)(C)[C@@H]6CC[C@]54C)[C@@H]3C2)cc1)c1ccc(OC)cc1` (stereo partly specified), for which the IC50 was 29.4 µM in the test with NCI-H460; 23.1 µM in the test with A549; 36.8 µM in the test with HepG2; 25.7 µM in the test on MGC-803; over 50 µM with L02; 23.6 µM in the test on MG-63. Besides, the IC50 in test [2] (setting [4]) was 17.1 µM.

(Values after ChEMBL document CHEMBL4382268, “Glycyrrhetinic acid derivatives containing aminophosphonate ester species as multidrug resistance reversers that block the NF-κB pathway and cell proliferation” (Bioorg Med Chem Lett, 2018).)
